From ChEMBL document CHEMBL5154772, “Biological Investigation of a Water-Soluble Isoginkgetin-Phosphate Analogue, Targeting the Spliceosome with In Vivo Antitumor Activity” (J Med Chem, 2022) come the findings set out here.

Holding throughout (format): functional, cell-based
The test system of one assay is MCA-205. Description: Induction of B3Z T-cell activation cocultured with mouse MCA-205 cells expressing SL8 epitope assessed as increase in intron-derived SL8 antigen presentation at 2 to 10 uM measured after 18 hrs. The conditions noted are these: dose 2-10 µM. In a few lines: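 MCA205 cells transfected with YFP-Globin-SL8-intron plasmid (pCDNA3 empty-vector control). 24 h later, treated 18 h. Washed, then 5x10^4 cells co-cultured with 1x10^5 SL8/H-2Kb-specific B3Z CD8+ T-cell hybridoma for 18 h at 37 °C. Cells lysed, β-galactosidase read with 40 µM MUG substrate over 3 h at room temperature. Normalised to unspecific B3Z activation. At least three biological replicates, Student's t-test.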

The subject of assay [1] is U2OS. Nature of the assay: Antitumor immunity against human U2OS cells assessed as decrease in ATP by measuring reduction in quinacrine green fluorescence intensity at 3 uM pretreated for 24 hrs by live fluorescence microscopic analysis.
The subject of assay [2] is U2OS. Description: Antitumor immunity against human U2OS cells expressing CALR-GFP fusion protein assessed as accumulation CALR-GFP fusion protein at 3 uM measured upto 24 hrs by live cell microscopic analysis.
For assay [3], the system named is U2OS. Nature of the assay: Antitumor immunity against human U2OS cells expressing HMGBI-GFP fusion protein assessed as accumulation HMGBI-GFP fusion protein at 3 uM measured upto 24 hrs by live cell microscopic analysis.

The source made the active and inactive calls. The calls are words filed in the database; no cut-off is given here.

`COc1cc(-c2ccc(=O)[nH]n2)ccc1OC(F)F`: in the assay with MCA-205, the outcome was Active.

In the case of `O=C1c2c(O)ccc(O)c2C(=O)c2c(NCCNCCO)ccc(NCCNCCO)c21`, the result in the assay with U2OS [1], in the assay on U2OS [2] and in the assay with U2OS [3] was Active.
